Experimental data as given in ChEMBL document CHEMBL1671809, “Discovery of phosphoric acid mono-{2-[(E/Z)-4-(3,3-dimethyl-butyrylamino)-3,5-difluoro-benzoylimino]-thiazol-3-ylmethyl} ester (Lu AA47070): a phosphonooxymethylene prodrug of a potent and selective hA(2A) receptor antagonist” (J Med Chem, 2011).
Converted amounts (≈) assume the structure as drawn.

How the values were obtained:
Adenosine receptor A2a = Adenosine receptor A2a (Homo sapiens, UniProt P29274); assay: Displacement of [3H]-ZM241385 from human adenosine A2A receptor expressed in high five cells after 30 mins by scintillation counting
Chain of Adenosine receptor A2a (P29274 whole entry): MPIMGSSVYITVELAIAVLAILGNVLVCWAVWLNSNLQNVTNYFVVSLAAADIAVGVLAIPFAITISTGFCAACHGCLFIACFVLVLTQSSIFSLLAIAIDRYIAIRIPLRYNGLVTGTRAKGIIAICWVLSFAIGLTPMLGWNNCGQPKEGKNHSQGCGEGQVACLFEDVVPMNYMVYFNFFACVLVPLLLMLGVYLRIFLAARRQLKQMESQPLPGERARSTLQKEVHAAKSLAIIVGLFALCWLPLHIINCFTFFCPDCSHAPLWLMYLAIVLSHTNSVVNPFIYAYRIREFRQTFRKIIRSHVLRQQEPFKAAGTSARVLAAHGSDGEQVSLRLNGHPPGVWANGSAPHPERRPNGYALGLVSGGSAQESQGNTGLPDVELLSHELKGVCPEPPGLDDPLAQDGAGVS

Adenosine receptor A1 = biological target: T1, Adenosine receptor A1 (Homo sapiens, UniProt P30542); assay: Displacement of [3H]-DPCPX from human adenosine A1 receptor expressed in CHO cells after 30 mins by scintillation counting; assay type: cell-based
T1 sequence (P30542 whole entry): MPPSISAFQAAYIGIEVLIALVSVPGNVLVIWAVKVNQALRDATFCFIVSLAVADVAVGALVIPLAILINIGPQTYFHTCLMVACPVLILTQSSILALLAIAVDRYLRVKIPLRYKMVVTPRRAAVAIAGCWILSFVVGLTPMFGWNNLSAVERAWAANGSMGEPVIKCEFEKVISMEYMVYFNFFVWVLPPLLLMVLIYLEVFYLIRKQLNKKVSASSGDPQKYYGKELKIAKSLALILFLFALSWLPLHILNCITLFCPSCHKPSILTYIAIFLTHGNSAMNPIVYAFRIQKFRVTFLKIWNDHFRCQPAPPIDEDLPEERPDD
Procedure, shortened: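 CHO-hA1 membranes at 10.8 μg protein/well, pretreated with adenosine deaminase (2 U/mL, 30 min, 37 C), were incubated with 1 nM [3H]-DPCPX in 50 mM Tris/HCl pH 7.4 for 30 min at 25 C across 10 compound concentrations. Filtration on PEI-soaked GF/B, scintillation counting. Nonspecific binding by CGS15943. Ki by Cheng-Prusoff. Means of ≥2 determinations.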

Cytochrome P450 1A2 = biological target: T2, Cytochrome P450 1A2 (Homo sapiens, UniProt P05177); assay: Inhibition of recombinant CYP1A2 after 28 mins; assay type: ADME
T2 sequence (P05177 whole entry): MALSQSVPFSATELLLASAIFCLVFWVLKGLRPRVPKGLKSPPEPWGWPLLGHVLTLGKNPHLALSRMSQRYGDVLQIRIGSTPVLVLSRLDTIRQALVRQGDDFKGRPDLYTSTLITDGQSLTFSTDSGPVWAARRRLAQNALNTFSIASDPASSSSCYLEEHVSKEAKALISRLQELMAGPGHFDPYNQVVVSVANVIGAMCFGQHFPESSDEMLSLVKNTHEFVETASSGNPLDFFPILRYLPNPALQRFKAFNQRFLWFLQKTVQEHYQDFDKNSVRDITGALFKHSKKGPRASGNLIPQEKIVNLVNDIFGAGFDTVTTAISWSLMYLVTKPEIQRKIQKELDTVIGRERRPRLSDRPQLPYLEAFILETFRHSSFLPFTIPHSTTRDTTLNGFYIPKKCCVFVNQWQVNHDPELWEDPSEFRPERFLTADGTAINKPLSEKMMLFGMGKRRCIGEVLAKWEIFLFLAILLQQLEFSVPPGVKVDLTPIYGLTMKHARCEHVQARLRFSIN
Procedure, shortened: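 Recombinant CYP supersomes incubated in phosphate buffer with eight compound concentrations (40-0.02 μM) and fluorogenic substrates. CYP1A2: 7-ethoxy-3-cyanocoumarin 10 μM, 28 min. CYP2C19: same substrate 50 μM, 45 min. CYP2D6: AMMC 3 μM, 45 min. CYP3A4: resorufin benzyl ether 100 μM, 30 min. Fluorescent metabolite read; IC50 relative to uninhibited controls.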

Cytochrome P450 2C9 = Cytochrome P450 2C9 (Homo sapiens, UniProt P11712); assay: Inhibition of recombinant CYP2C9 after 45 mins; assay type: ADME
Chain of Cytochrome P450 2C9 (P11712 whole entry): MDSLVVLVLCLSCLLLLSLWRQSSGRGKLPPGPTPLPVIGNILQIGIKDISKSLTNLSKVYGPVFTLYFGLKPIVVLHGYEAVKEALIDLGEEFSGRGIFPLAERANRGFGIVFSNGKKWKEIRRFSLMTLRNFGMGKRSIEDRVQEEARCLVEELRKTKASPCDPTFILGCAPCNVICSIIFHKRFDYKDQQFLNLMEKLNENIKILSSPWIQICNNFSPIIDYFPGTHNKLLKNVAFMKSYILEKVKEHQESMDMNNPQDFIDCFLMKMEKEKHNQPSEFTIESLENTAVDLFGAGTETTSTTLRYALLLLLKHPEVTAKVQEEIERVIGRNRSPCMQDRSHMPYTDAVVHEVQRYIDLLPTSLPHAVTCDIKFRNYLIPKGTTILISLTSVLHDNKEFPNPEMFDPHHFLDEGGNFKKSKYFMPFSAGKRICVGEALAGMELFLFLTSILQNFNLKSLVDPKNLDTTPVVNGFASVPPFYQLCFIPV

Adenosine receptor A3 = biological target: T3, Adenosine receptor A3 (Homo sapiens, UniProt P0DMS8); assay: Displacement of [3H]-AB-MECA from human recombinant adenosine A3 receptor expressed in CHO-K1 cells after 60 mins; assay type: cell-based
T3 sequence (P0DMS8 whole entry): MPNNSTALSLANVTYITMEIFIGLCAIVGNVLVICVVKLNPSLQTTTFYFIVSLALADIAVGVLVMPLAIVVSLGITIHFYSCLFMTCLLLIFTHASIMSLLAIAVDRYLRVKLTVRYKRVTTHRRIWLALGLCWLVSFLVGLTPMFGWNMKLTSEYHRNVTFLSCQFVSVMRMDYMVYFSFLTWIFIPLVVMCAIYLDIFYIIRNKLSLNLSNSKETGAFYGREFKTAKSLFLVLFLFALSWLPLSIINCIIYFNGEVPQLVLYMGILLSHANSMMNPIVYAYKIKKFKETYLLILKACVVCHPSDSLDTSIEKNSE

[1] = biological target: T4, Adenosine receptor A3 (Homo sapiens) (UniProt P0DMS8); assay: Displacement of [3H]-AB-MECA from human recombinant adenosine A3 receptor expressed in CHO-K1 cells at 10 uM after 60 mins; assay type: cell-based
T4 sequence (whole entry): T3 sequence (P0DMS8 whole entry)

[2] = Apparent permeability from basolateral to apical side in human Caco2 cells at 1 uM after 21 to 28 days; assay type: ADME, cell-based; conditions: caco-2
Procedure, shortened: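 Caco-2 cells grown 21-28 days on permeable filters. A 2 mM DMSO stock was diluted into Hanks-HEPES pH 7.4. Dosing solution went into the apical (A-B) or basolateral (B-A) chamber, and the opposite chamber was sampled over 240 min with buffer replacement. Efflux ratio = Papp,B-A/Papp,A-B. Mean ± SD, n = 3.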

[3] = Plasma clearance in Sprague-Dawley rat at 0.5 mg/kg, iv and 1 mg/kg, po; assay type: ADME, organism-based
Procedure, shortened: (§1)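 Awake Sprague-Dawley rats carrying a carotid catheter were dosed with 0.5 mg/kg iv or 1 mg/kg po in aqueous 25% cremophore, n = 3 per route. Ten 100 μL blood samples were collected automatically over 20 h. Plasma was assayed by HTLC-MS/MS. Parameters came from a two-compartment model with first-order absorption (po) and elimination.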

[4] = Volume of distribution at steady state in Sprague-Dawley rat at 0.5 mg/kg, iv and 1 mg/kg, po; assay type: ADME, organism-based; conditions: in vivo, read-out: Vdss; procedure, shortened: as §1
Mus musculus = assay: Displacement of [3H]SCH58261 from po dosed NMRI mouse striatum by liquid scintillation counting; assay type: functional
[5] = Aqueous solubility of the compound at pH 7.4; assay type: physicochemical; conditions: buffer
Procedure, shortened: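 About 5 mg solid was shaken overnight in 1 mL of 25 mM phosphate buffer, pH 7.4, after 3 min sonication; more solid was added if it all dissolved. The suspension was filtered through 0.22 μm PVDF and the solution measured by HPLC against a standard curve.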

Adenosine receptor A2b = biological target: T5, Adenosine receptor A2b (Homo sapiens, UniProt P29275); assay: Displacement of [3H]-MRS1754 from human recombinant adenosine A2B receptor expressed in HEK293 cells after 120 mins
T5 sequence (P29275 whole entry): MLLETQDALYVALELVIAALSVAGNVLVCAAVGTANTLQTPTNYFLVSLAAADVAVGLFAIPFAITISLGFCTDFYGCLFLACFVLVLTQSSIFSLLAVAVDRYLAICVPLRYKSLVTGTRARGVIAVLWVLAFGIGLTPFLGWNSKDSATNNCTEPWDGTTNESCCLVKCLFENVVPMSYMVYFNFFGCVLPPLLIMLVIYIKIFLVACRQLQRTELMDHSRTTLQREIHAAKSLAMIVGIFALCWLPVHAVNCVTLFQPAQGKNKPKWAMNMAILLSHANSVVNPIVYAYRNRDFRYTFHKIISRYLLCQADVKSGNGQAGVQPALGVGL

Ki (Adenosine receptor A2a): 5.9 nM
Ki (Adenosine receptor A1): 410 nM
IC50 (Cytochrome P450 1A2): > 40000 nM
IC50 (Cytochrome P450 2C9): > 40000 nM
Ki (Adenosine receptor A3): > 10000 nM
inhibition [1]: 36%
Papp B→A at 1 µM [2]: 67 ×10⁻⁶ cm/s
clearance [3]: 5 mL/min/kg
Vd [4]: 1 L/kg
Activity (Mus musculus): Dose-dependent effect
solubility [5]: 1 µg/mL (≈ 2.83 µM)
Ki (Adenosine receptor A2b): 260 nM
SMILES: CC(C)(C)CC(=O)Nc1c(F)cc(C(=O)Nc2nccs2)cc1F
ED50 (Mus musculus): 1.1 mg/kg
